The target in test [1] is T1, Malate dehydrogenase, cytoplasmic (Sus scrofa) (UniProt P11708).
T1 sequence (whole entry): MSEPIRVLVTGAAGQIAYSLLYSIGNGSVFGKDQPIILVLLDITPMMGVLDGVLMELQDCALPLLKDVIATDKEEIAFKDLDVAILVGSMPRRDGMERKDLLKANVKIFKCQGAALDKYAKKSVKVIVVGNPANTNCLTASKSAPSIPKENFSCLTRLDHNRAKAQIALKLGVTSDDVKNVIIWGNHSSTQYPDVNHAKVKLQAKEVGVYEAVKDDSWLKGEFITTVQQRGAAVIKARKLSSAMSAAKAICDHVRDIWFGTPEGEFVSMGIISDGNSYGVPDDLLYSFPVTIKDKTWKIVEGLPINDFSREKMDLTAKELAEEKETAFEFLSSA
Put plainly: Ability to inhibit cytoplasmic malate dehydrogenase; Inactive. In outline: (§1)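 Pig heart enzyme (cytoplasmic or mitochondrial form), diluted in 0.05 M Tris pH 7.4 with 1% BSA to give 0.022–0.027 OD/min at 340 nm. Cuvette holds 0.05 M Tris pH 8.4, L-malate, NAD+ and Me2SO ± inhibitor. Equilibrated at 25 °C, then started with enzyme. Five inhibitor concentrations in triplicate; I50 from least-squares dose-response line.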

Test [2] concerns L-lactate dehydrogenase, skeletal muscle M4 (Oryctolagus cuniculus). Kind of test: Ability to inhibit skeletal muscle LDH (LDH-M4); Inactive. The conditions noted are these: Muscle tissue.
Test [3] concerns the target T2, Malate dehydrogenase, mitochondrial (Sus scrofa) (UniProt P00346).
T2 sequence (whole entry): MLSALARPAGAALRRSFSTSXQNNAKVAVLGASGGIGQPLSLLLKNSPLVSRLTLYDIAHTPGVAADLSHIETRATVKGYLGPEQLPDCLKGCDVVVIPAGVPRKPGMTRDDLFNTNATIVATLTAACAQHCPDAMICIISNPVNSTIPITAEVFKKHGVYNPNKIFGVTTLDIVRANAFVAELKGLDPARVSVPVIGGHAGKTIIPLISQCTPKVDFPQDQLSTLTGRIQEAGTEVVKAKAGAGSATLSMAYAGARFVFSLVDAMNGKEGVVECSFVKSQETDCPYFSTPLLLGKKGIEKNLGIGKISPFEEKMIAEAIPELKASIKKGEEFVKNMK
Kind of test: Ability to inhibit mitochondrial malate dehydrogenase; Inactive. The procedure, abridged:
as §1

Active and inactive are the calls of the source. No cut-off for these calls is given here.

In the case of `O=C(O)c1cnc2cc(OCCc3ccc(F)cc3)ccc2c1O`, the pI50 entry in test [1] and in test [2] was “inactive” throughout.

Consider `O=C(O)c1cnc2cc(OCc3cccc4ccccc34)ccc2c1O`, for which the pI50 result in test [1] and in test [2] was “inactive” throughout.

In the case of `O=C(O)c1cnc2cc(OCc3c(Cl)c(Cl)c(Cl)c(Cl)c3Cl)ccc2c1O`, the pI50 entry in test [1] and in test [2] was “inactive” in each case.

With `O=C(O)c1cnc2cc(OCCOc3ccc(Br)cc3)ccc2c1O`, the pI50 result in test [1] and in test [2] was “inactive” in each case.

As for `COc1ccc2c(O)c(C(=O)O)cnc2c1`, the pI50 result in test [1], in test [3] and in test [2] was “inactive” each time.

On to `O=C(O)c1cnc2cc(OCCOc3ccc4ccccc4c3)ccc2c1O`, for which the pI50 entry in test [1] and in test [2] was “inactive” in each case.

In the case of `O=C(O)c1cnc2cc(F)ccc2c1O`, in test [2], the pI50 entry was “inactive”.

As to `O=C(O)c1cnc2cc(OCc3ccc4ccccc4c3)ccc2c1O`, the pI50 result in test [1] and in test [2] was “inactive” each time.

With `O=C(O)c1cnc2cc(OCCOc3ccccc3)ccc2c1O`, the pI50 result in test [1] and in test [2] was “inactive” in each case.

As for `O=C(O)c1cnc2cc(OCCc3ccc(Oc4ccccc4)cc3)ccc2c1O`, in test [2], the pI50 result is “inactive”.

For the compound `O=C(O)c1cnc2cc(OCCc3ccccc3)ccc2c1O`, the pI50 result in test [2] was “inactive”.

For the compound `O=C(O)c1cnc2cc(OCc3ccccc3)ccc2c1O`, the pI50 entry in test [1] and in test [2] was “inactive” each time.

For the compound `O=C(O)c1cnc2cc(OCc3ccc(Br)cc3)ccc2c1O`, the pI50 entry in test [1] and in test [2] was “inactive” throughout.

On to `O=C(O)c1cnc2cc(OCCOc3ccc(Oc4ccccc4)cc3)ccc2c1O`, for which the pI50 result in test [2] is “inactive”.

As to `O=C(O)c1cnc2cc(OCCc3ccc4ccccc4c3)ccc2c1O`, the pI50 entry in test [2] is “inactive”.

On to `O=C(O)c1cnc2ccccc2c1O`, for which the pI50 entry in test [1], in test [3] and in test [2] was “inactive” throughout.

Turning to `O=C(O)c1cnc2cc(OCCOc3ccc(F)cc3)ccc2c1O`, the pI50 entry in test [1] and in test [2] was “inactive” each time.

Turning to `O=C(O)c1cnc2cc(OCc3ccc(F)cc3)ccc2c1O`, the pI50 entry in test [1] and in test [2] was “inactive” each time.

In the case of `O=C(O)c1cnc2cc(OCc3ccc(Cl)c(Cl)c3)ccc2c1O`, the pI50 entry in test [1] and in test [2] was “inactive” throughout.

For `NC(=O)c1ccc2c(O)c(C(=O)O)cnc2c1`, the pI50 entry in test [2] was “inactive”.

Source of the values: ChEMBL document CHEMBL1122163, “4-hydroxyquinoline-3-carboxylic acids as inhibitors of cell respiration. 2. Quantitative structure-activity relationship of dehydrogenase enzyme and Ehrlich ascites tumor cell inhibitions” (J Med Chem, 1982).
